From ChEMBL document CHEMBL6134764, “Synthesis and biological evaluation of novel D-ring fused steroidal N(2)-substituted-1,2,3-triazoles” (RSC Med Chem, 2025)
The source made the active and inactive calls. No cut-off for these calls is given here.

Key:
[1] = biological target: T1, Aldo-keto reductase family 1 member C4 (Homo sapiens) (UniProt P17516); assay: Inhibition of N-terminal his-tagged recombinant human AKR1C4 assessed as NADPH consumption using 9,10-phenanthrenequinone as substrate at 33 uM by fluorescence spectroscopic analysis relative to control
T1 sequence (whole entry): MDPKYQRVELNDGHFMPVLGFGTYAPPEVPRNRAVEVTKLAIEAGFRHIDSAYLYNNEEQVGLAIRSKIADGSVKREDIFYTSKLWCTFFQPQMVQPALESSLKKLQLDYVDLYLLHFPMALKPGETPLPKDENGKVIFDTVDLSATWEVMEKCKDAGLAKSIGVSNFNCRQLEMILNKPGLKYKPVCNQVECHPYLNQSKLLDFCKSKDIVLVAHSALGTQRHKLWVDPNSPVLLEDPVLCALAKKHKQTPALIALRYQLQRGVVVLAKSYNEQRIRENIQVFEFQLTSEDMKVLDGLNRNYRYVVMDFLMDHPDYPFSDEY
How it was run: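 N-His-tagged human AKR1C4 from E. coli BL21(DE3), purified by Ni-affinity and size exclusion. Enzyme at 160 μg/mL with 17 μM 9,10-phenanthrenequinone and 250 μM NADPH in 100 mM potassium phosphate pH 6.0, 37 °C, duplicate. Compound at 33 μM final. NADPH fluorescence (ex 340/em 460 nm) read every 30 s for 10 min; inhibition from linear slope vs uninhibited enzyme (100%).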

[2] = biological target: T2, Androgen receptor (Homo sapiens) (UniProt P10275); assay: Binding affinity to human recombinant androgen receptor ligand binding domain extracted from saccharomyces cerevisiae coexpressing yellow fluorescent protein assessed as relative binding affinity at 10 uM incubated for 14 to 16 hrs by fluorimetry based fluorescence microscopic analysis; conditions: time 14-16 hrs
T2 sequence (whole entry): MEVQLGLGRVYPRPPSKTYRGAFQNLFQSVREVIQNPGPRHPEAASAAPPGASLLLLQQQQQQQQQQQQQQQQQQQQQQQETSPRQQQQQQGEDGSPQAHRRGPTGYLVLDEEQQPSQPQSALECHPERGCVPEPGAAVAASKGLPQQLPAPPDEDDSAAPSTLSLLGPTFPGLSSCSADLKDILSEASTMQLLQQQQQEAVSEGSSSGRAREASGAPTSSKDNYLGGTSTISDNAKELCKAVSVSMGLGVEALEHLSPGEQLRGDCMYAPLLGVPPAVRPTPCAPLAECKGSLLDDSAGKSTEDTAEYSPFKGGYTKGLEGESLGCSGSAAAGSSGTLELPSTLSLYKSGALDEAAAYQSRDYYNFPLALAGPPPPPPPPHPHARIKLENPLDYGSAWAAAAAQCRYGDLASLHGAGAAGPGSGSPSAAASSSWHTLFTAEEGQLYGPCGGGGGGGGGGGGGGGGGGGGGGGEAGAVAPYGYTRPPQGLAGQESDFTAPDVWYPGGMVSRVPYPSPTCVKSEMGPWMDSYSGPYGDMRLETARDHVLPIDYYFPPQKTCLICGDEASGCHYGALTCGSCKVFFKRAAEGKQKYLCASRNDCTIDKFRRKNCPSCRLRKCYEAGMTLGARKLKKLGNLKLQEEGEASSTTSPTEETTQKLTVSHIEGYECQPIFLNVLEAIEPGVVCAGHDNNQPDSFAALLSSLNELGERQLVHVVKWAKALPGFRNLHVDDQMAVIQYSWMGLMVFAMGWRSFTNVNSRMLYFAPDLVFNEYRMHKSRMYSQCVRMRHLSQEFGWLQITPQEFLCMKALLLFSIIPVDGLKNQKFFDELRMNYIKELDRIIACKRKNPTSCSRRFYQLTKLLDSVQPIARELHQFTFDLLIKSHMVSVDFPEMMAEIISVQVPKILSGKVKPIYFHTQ
How it was run: (§1)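 S. cerevisiae FY250 carrying receptor LBD–EYFP fusions (human ERα, ERβ, AR; rat GR); raffinose drop-out medium, grown to OD600 ~0.6, fusion induced with 2% galactose. Compounds 10 μM (ER, AR) or 100 μM (GR), 14–16 h, 25 °C, dark; DMSO solvent control. Fluorescence at ex/em 485/538 nm, triplicate; fold change vs DMSO (normalized to 1).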

[3] = biological target: T3, Estrogen receptor (Homo sapiens) (UniProt P03372); assay: Binding affinity to human recombinant ERalpha ligand binding domain extracted from saccharomyces cerevisiae coexpressing yellow fluorescent protein assessed as relative binding affinity at 10 uM incubated for 14 to 16 hrs by fluorimetry based fluorescence microscopic analysis; conditions: time 14-16 hrs; how it was run: as §1
T3 sequence (whole entry): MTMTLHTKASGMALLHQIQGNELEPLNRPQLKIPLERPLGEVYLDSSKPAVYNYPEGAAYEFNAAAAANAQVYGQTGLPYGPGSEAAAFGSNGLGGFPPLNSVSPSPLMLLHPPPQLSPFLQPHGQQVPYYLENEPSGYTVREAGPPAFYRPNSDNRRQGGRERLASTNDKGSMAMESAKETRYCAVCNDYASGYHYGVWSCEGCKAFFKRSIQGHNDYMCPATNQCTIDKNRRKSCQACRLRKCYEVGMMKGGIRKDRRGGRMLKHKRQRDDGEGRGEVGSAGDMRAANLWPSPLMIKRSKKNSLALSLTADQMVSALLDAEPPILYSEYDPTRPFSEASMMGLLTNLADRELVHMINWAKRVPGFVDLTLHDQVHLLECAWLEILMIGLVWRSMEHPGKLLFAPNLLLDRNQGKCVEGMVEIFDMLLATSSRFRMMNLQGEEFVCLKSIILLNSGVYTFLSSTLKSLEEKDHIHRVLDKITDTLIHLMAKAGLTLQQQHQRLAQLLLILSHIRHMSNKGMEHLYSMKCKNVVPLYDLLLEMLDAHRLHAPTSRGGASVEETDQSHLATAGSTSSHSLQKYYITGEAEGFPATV

[4] = biological target: Estrogen receptor beta (Homo sapiens) (UniProt Q92731); assay: Binding affinity to human recombinant ERbeta ligand binding domain extracted from saccharomyces cerevisiae coexpressing yellow fluorescent protein assessed as relative binding affinity at 10 uM incubated for 14 to 16 hrs by fluorimetry based fluorescence microscopic analysis; conditions: time 14-16 hrs; how it was run: as §1
Sequence of Estrogen receptor beta (Homo sapiens) (Q92731 whole entry, the tested form may be a part): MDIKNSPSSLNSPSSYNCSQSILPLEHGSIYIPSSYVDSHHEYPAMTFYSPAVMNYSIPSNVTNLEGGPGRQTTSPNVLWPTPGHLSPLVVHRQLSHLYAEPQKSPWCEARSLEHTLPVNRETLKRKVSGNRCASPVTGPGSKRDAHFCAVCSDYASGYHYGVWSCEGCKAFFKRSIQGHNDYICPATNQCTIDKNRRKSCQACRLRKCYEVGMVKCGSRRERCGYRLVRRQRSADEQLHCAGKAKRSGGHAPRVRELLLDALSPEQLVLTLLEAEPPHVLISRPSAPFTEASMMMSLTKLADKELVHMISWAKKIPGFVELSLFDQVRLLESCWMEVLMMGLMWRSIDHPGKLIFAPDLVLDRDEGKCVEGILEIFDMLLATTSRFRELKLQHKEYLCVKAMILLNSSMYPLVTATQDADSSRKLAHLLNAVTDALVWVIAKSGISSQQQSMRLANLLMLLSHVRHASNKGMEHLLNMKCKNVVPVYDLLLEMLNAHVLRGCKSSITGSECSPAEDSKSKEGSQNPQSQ

MDA-MB-231 = assay: Cytotoxicity against human MDA-MB-231 cells assessed as reduction in cell viability incubated for 72 hrs by resazurin assay; conditions: MDA-MB-231, 72 h
MCF7 = assay: Cytotoxicity against human MCF7 cells assessed as reduction in cell viability incubated for 72 hrs by resazurin assay; conditions: MCF7, 72 h
HCT-116 = assay: Cytotoxicity against human HCT-116 cells assessed as reduction in cell viability incubated for 72 hrs by resazurin assay; conditions: HCT-116, 72 h
[5] = Toxicity in human hTERT-BJ cells assessed as reduction in cell viability at 0.01 to 100 uM incubated for 72 hrs by resazurin assay; type: cell-based; conditions: dose 0.01-100 µM
How it was run: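 hTERT-immortalized BJ-5ta foreskin fibroblasts grown in high-glucose DMEM with 20% Medium 199 and 10% FBS. Exposed to 0.01–100 μM for 72 h, then 0.01 mg/mL resazurin for 2 h, fluorescence at 584 nm; n = 3; one-way ANOVA with Dunnett's test vs control.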

Huh-7 = assay: Cytotoxicity against human Huh-7 cells assessed as reduction in cell viability incubated for 72 hrs by resazurin assay; conditions: Huh-7, 72 h

SMILES | inhibition [1] | Activity [2] | Activity [3] | Activity [4] | IC50 (MDA-MB-231) | IC50 (MCF7) | IC50 (HCT-116) | Activity [5] | IC50 (Huh-7)
CC(C)Cc1ccc(C(C)C(=O)O)cc1 (configuration not stated) | 43.9% | – | – | – | – | – | – | – | –
C[C@]12CC[C@H](O)CC1=CC[C@@H]1[C@@H]2CC[C@]2(C)c3nn(Cc4ccccc4)nc3C[C@@H]12 | 0% | inactive | inactive | – | – | – | – | – | –
CCOC(=O)Cn1nc2c(n1)[C@@]1(C)CC[C@H]3[C@@H](CC=C4C[C@@H](O)CC[C@@]43C)[C@@H]1C2 | 0% | inactive | inactive | – | – | – | – | – | –
Cn1nc2c(n1)[C@@]1(C)CC[C@@H]3c4ccc(OCc5ccccc5)cc4CC[C@H]3[C@@H]1C2 | 0% | inactive | inactive | – | – | – | – | – | –
Cn1nc2c(n1)[C@@]1(C)CC[C@H]3[C@@H](CC=C4C[C@@H](O)CC[C@@]43C)[C@@H]1C2 | 0% | inactive | inactive | Active | – | – | – | – | –
CCn1nc2c(n1)[C@@]1(C)CC[C@H]3[C@@H](CC=C4C[C@@H](O)CC[C@@]43C)[C@@H]1C2 | 2.81% | inactive | inactive | – | – | – | – | – | –
C[C@]12CC[C@H](O)CC1=CC[C@@H]1[C@@H]2CC[C@]2(C)c3nn(CCN)nc3C[C@@H]12 | 2.29% | inactive | inactive | – | 22.3 µM | 22.3 µM | 22.3 µM | Toxic | 22.3 µM
CCn1nc2c(n1)[C@@]1(C)CC[C@@H]3c4ccc(OCc5ccccc5)cc4CC[C@H]3[C@@H]1C2 | 0% | inactive | inactive | – | – | – | – | – | –
C[C@]12CC[C@@H]3c4ccc(OCc5ccccc5)cc4CC[C@H]3[C@@H]1Cc1nn(Cc3ccccc3)nc12 | 0% | inactive | inactive | Active | – | – | – | – | –
CCCCCCCCn1nc2c(n1)[C@@]1(C)CC[C@@H]3c4ccc(OCc5ccccc5)cc4CC[C@H]3[C@@H]1C2 | 0% | inactive | inactive | – | – | – | – | – | –
CC(=O)O[C@H]1CC[C@@]2(C)C(=CC[C@@H]3[C@@H]2CC[C@]2(C)c4nn(C(C)=O)nc4C[C@@H]32)C1 | 8.32% | inactive | inactive | Active | – | – | – | – | –
CCCCn1nc2c(n1)[C@@]1(C)CC[C@H]3[C@@H](CC=C4C[C@@H](O)CC[C@@]43C)[C@@H]1C2 | 0% | inactive | inactive | – | – | – | – | – | –
